Data reported in ChEMBL document CHEMBL1158703, “Psychopharmacological profile of the alkaloid psychollatine as a 5HT2A/C serotonin modulator” (2005).
The source made the active and inactive calls.

What was measured:
[1] = tested on: Mus musculus; assay: Anxiolytic activity against CF1 mouse assessed as increase in time spent in light compartment at 7.5 mg/kg for 5 mins; type: functional, organism-based; design: dose 7.5 mg/kg
Summary of the method: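 Light/dark box with a black, room-lit small compartment and a white large compartment lit at 400 lx. Male CF1 mice were acclimated at least 1 h under dim red light and dosed i.p. 30 min before testing. Recorded were latency to first entry and time spent in the light area. Values are mean ± SEM (N = 19-22), analysed by one-way ANOVA then SNK.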

[2] = tested on: Mus musculus; assay: Antidepressant activity in CF1 mouse assessed as decrease in duration of immobility at 30 mg/kg during final 4 mins of the 6 mins session by forced swimming test; type: functional, organism-based; design: dose 30 mg/kg
Summary of the method: (§1)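 Male adult CF1 mice given i.p. doses in saline (pH 7.0), N = 10. Each mouse swam 6 min in a 30 cm-diameter cylinder holding 20 cm of water at 25 ± 1 °C. Immobility was timed over the last 4 min. Values are mean ± SEM, analysed by ANOVA against saline.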

[3] = tested on: Mus musculus; assay: Effect on long term memory of CF1 mouse assessed as reduction in step down latency at 7.5 mg/kg by passive avoidance test; type: functional
Summary of the method: (§2)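 Step-down inhibitory avoidance in male CF1 mice dosed i.p. immediately after training, during which a 0.3 mA foot shock for 15 s followed stepping down. Test step-down latency was recorded 24 h later without shock, with a 300 s cutoff. N = 20 per group; values are median (interquartile range).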

[4] = tested on: Mus musculus; assay: Anxiolytic activity against CF1 mouse assessed as increase in number of head dips at 7.5 mg/kg after 30 mins by hole-board assay; type: functional, organism-based; design: dose 7.5 mg/kg
Summary of the method: (§3)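 Hole-board set 15 cm high and divided into 16 squares, with photocells counting head-dips. Male CF1 mice were dosed i.p. and placed centrally 30 min later under dim light. Over 5 min, head-dips, rearings and squares crossed were counted. Values are mean ± SEM (N = 15), analysed by one-way ANOVA then SNK.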

[5] = tested on: Mus musculus; assay: Anxiolytic activity against CF1 mouse assessed as increase in number of rearings at 15 mg/kg after 30 mins by hole-board assay; type: functional, organism-based; design: dose 15 mg/kg; summary of the method: as §3
[6] = tested on: Mus musculus; assay: Effect on long term memory of CF1 mouse assessed as reduction in latency during aquisition at 100 mg/kg by passive avoidance test; type: functional
Summary of the method: (§4)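 Step-down inhibitory avoidance in male CF1 mice with i.p. dosing 30 min before training. Stepping down during training gave a 0.3 mA scrambled foot shock for 15 s. The latency to step down during training was recorded, with no exclusion criterion applied. N = 20 per group; values are median (interquartile range).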

[7] = tested on: Mus musculus; assay: Anxiolytic activity against CF1 mouse assessed as increase in number of head dips at 15 mg/kg after 30 mins by hole-board assay; type: functional, organism-based; design: dose 15 mg/kg; summary of the method: as §3
[8] = tested on: Mus musculus; assay: Anxiolytic activity against CF1 mouse assessed as reduction in number in head dips at 200 mg/kg after 30 mins by hole-board assay; type: functional, organism-based; design: dose 200 mg/kg; summary of the method: as §3
[9] = tested on: Mus musculus; assay: Anxiolytic activity against CF1 mouse assessed as increase in number of head dips at 7.5 mg/kg after 30 mins in presence of ritanserin by hole-board assay; type: functional, organism-based; design: dose 7.5 mg/kg
Summary of the method: (§5)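 Male CF1 mice received ritanserin 2 mg/kg i.p. in 10% DMSO 30 min before the test drug at 7.5 mg/kg i.p. The 5 min hole-board session began 30 min later, counting head-dips, crossings and rearings. Values are mean ± SEM (N = 8-14), analysed by ANOVA/SNK.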

[10] = tested on: Mus musculus; assay: Anxiolytic activity against CF1 mouse assessed as increase in time spent in light compartment at 7.5 mg/kg in presence of ritanserin for 5 mins; type: functional, organism-based; design: dose 7.5 mg/kg
Summary of the method: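 Male CF1 mice received ritanserin 2 mg/kg i.p. (in 10% DMSO) 30 min before the test drug at 7.5 mg/kg i.p. The light/dark test followed 30 min later, scoring latency to first entry and time in the light compartment. Values are mean ± SEM (N = 8-10), analysed by one-way ANOVA/SNK.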

[11] = tested on: Mus musculus; assay: Anxiolytic activity against CF1 mouse assessed as increase in number of crossings at 7.5 mg/kg after 30 mins by hole-board assay; type: functional, organism-based; design: dose 7.5 mg/kg; summary of the method: as §3
[12] = tested on: Mus musculus; assay: Anxiolytic activity against CF1 mouse assessed as increase in number of rearings at 7.5 mg/kg after 30 mins in presence of ritanserin by hole-board assay; type: functional, organism-based; design: dose 7.5 mg/kg; summary of the method: as §5
[13] = tested on: Mus musculus; assay: Potentiation of pentobarbital-induced sleeping time in CF1 mouse at 100 mg/kg; type: functional, organism-based; design: dose 100 mg/kg
Summary of the method: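 Male CF1 mice (N = 9-12) were dosed i.p. and given sodium pentobarbital 40 mg/kg i.p. 30 min later. Sleeping time was recorded as the interval from loss to recovery of the righting reflex. Values are mean ± SEM, analysed by ANOVA against controls.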

[14] = tested on: Mus musculus; assay: Antidepressant activity in CF1 mouse assessed as decrease in duration of immobility at 3 mg/kg during final 4 mins of the 6 mins session by forced swimming test; type: functional; summary of the method: as §1
[15] = tested on: Mus musculus; assay: […] of CF1 mouse assessed as reduction in step down latency at 10 mg/kg by passive avoidance test; type: functional
[16] = tested on: Mus musculus; assay: […] of CF1 mouse assessed as reduction in step down latency at 3 mg/kg by passive avoidance test; type: functional
[17] = tested on: Mus musculus; assay: Anxiolytic activity against CF1 mouse assessed as increase in number of crossings at 15 mg/kg after 30 mins by hole-board assay; type: functional, organism-based; design: dose 15 mg/kg; summary of the method: as §3
[18] = tested on: Mus musculus; assay: Effect on long term memory of CF1 mouse assessed as reduction in latency during aquisition at 7.5 mg/kg by passive avoidance test; type: functional; summary of the method: as §4
[19] = tested on: Mus musculus; assay: Anxiolytic activity against CF1 mouse assessed as reduction in number in crossings at 200 mg/kg after 30 mins by hole-board assay; type: functional, organism-based; design: dose 200 mg/kg; summary of the method: as §3
[20] = tested on: Mus musculus; assay: Effect on locomotory activity in CF1 mouse assessed as change in spontaneous activity at 0.75 and 0.85 mg/kg; type: functional, organism-based; design: dose 0.85 mg/kg
Summary of the method: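 Mice were habituated singly for 10 min in photocell activity cages and then dosed i.p. Diazepam was given in 10% propylene glycol. After 30 min, crossings were recorded for 15 min. n = 10–16, ANOVA then SNK.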

[21] = species on record: Mus musculus; assay: Anticonvulsant activity against CF1 mouse assessed as protection against PTZ-induced convulsions for 60 mins; type: functional, organism-based
Summary of the method: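 Male adult CF1 mice (n = 10/group) dosed i.p.; 30 min later pentylenetetrazol 88 mg/kg s.c. Each mouse placed alone in an acrylic chamber and watched 60 min for clonic convulsions lasting over 3 s. Read-out is the fraction of mice convulsing, analysed by Fisher's exact test.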

[22] = tested on: Mus musculus; assay: Effect on long term memory of CF1 mouse assessed as reduction in step down latency at 100 mg/kg by passive avoidance test; type: functional; summary of the method: as §2
[23] = tested on: Mus musculus; assay: Antidepressant activity in CF1 mouse assessed as decrease in duration of immobility at 10 mg/kg during final 4 mins of the 6 mins session by forced swimming test; type: functional, organism-based; design: dose 10 mg/kg; summary of the method: as §1
[24] = tested on: Mus musculus; assay: Effect on short term memory of CF1 mouse assessed as reduction in step down latency at 7.5 mg/kg by passive avoidance test; type: functional
[25] = tested on: Mus musculus; assay: […] of CF1 mouse assessed as reduction in step down latency at 0.85 mg/kg by passive avoidance test; type: functional
[26] = tested on: Mus musculus; assay: Anxiolytic activity against CF1 mouse assessed as suppression of oxotremorine-treated tremors at 3 mg/kg; type: functional, organism-based; design: dose 3 mg/kg
Summary of the method: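 Mice received treatment i.p. 30 min before oxotremorine 0.5 mg/kg in saline. Each mouse was then placed alone in a transparent cage immediately after injection and tremor was scored. Data given as median (interquartile range); Kruskal–Wallis then Mann–Whitney U against saline + oxotremorine.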

[27] = tested on: Mus musculus; assay: […] of CF1 mouse assessed as reduction in step down latency at 30 mg/kg by passive avoidance test; type: functional
[28] = tested on: Mus musculus; assay: Anxiolytic activity against CF1 mouse assessed as increase in number of rearings at 7.5 mg/kg after 30 mins by hole-board assay; type: functional, organism-based; design: dose 7.5 mg/kg; summary of the method: as §3

## COC(=O)C1=CO[C@@H](O[C@H]2O[C@H](CO)[C@@H](O)[C@H](O)[C@H]2O)[C@@H]2C([C@@H]3NCCc4c3[nH]c3ccccc43)=CC[C@H]12 [PSYCHOLLATINE]
[1]
  Activity: Active
[2]
  Activity: inactive
[3]
  Activity: 13.1 s
[4]
  Activity: Active
[5]
  Activity: Active
[6]
  Activity: 5 s
[7]
  Activity: Active
[8]
  Activity: Active
[9]
  Activity: inactive
[10]
  Activity: inactive
[11]
  Activity: Active
[12]
  Activity: inactive
[13]
  Activity: Active
[14]
  Activity: 48.88 s
[15]
  Activity: 11.55 s
[16]
  Activity: 11.8 s
[17]
  Activity: Active
[18]
  Activity: 13.4 s
[19]
  Activity: Active
[20]
  Activity: inactive
[21]
  Activity: inactive
[22]
  Activity: 9.5 s
[23]
  Activity: inactive
[24]
  Activity: 9.6 s
[25]
  Activity: 8.3 s
[26]
  Activity: Active
[27]
  Activity: 12.8 s
[28]
  Activity: Active
